Test results published in ChEMBL document CHEMBL3112482, “Nonclassical antifolates, part 5. Benzodiazepine analogs as a new class of DHFR inhibitors: synthesis, antitumor testing and molecular modeling study” (Eur J Med Chem, 2014).

Columns and labels:
Assay type in all cases: functional
MDA-MB-435 = assay: Growth inhibition of human MDA-MB-435 cells at 10 uM after 48 hrs; details: MDA-MB-435, 48 h, read-out: GI
How it was run: (§1)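 Single-dose primary screen in the NCI 60 human tumour cell line panel, run at the NCI facility. The panel covers nine subpanels: leukaemia, non-small cell lung, colon, CNS, melanoma, ovarian, renal, prostate and breast. Read-out was percent growth of treated cells, shown as a mean graph and reported as percent growth inhibition.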

Malme-3M = assay: Growth inhibition of human MALME-3M cells at 10 uM after 48 hrs; details: read-out: GI; how it was run: as §1
SNB-75 = assay: Growth inhibition of human SNB75 cells at 10 uM after 48 hrs; details: SNB-75, 48 h, read-out: GI
How it was run: (§2)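 NCI 60-cell-line disease-oriented human tumor panel, single-dose primary screen at 10 µM. Data given as mean-graph percent growth of treated cells, reported as percent growth inhibition (GI %).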

SNB-19 = assay: Growth inhibition of human SNB19 cells at 10 uM after 48 hrs; details: SNB-19, 48 h, read-out: GI; how it was run: as §2
[1] = Growth inhibition of human SF539 cells at 10 uM after 48 hrs; details: SF-539, 48 h, read-out: GI; how it was run: as §2
SF-268 = assay: Growth inhibition of human SF268 cells at 10 uM after 48 hrs; details: SF-268, 48 h, read-out: GI; how it was run: as §2
HT-29 = assay: Growth inhibition of human HT-29 cells at 10 uM after 48 hrs; details: HT-29, 48 h, read-out: GI; how it was run: as §1
COLO 205 = assay: Growth inhibition of human COLO205 cells at 10 uM after 48 hrs; details: COLO 205, 48 h, read-out: GI; how it was run: as §1
NCI-H322M = assay: Growth inhibition of human NCI-H322M cells at 10 uM after 48 hrs; details: read-out: GI; how it was run: as §1
NCI-H23 = assay: Growth inhibition of human NCI-H23 cells at 10 uM after 48 hrs; details: NCI-H23, 48 h, read-out: GI; how it was run: as §1
[2] = Growth inhibition of human HOP92 cells at 10 uM after 48 hrs; details: HOP-92, 48 h, read-out: GI; how it was run: as §1
NCI-H226 = assay: Growth inhibition of human NCI-H226 cells at 10 uM after 48 hrs; details: NCI-H226, 48 h, read-out: GI; how it was run: as §1
[3] = Growth inhibition of human EKVX cells at 10 uM after 48 hrs; details: read-out: GI; how it was run: as §1
A549 = assay: Growth inhibition of human A549 cells at 10 uM after 48 hrs; details: A549, 48 h, read-out: GI; how it was run: as §1
SR = assay: Growth inhibition of human SR cells at 10 uM after 48 hrs; details: read-out: GI; how it was run: as §2
K562 = assay: Growth inhibition of human K562 cells at 10 uM after 48 hrs; details: K562, 48 h, read-out: GI; how it was run: as §1
MOLT-4 = assay: Growth inhibition of human MOLT4 cells at 10 uM after 48 hrs; details: MOLT-4, 48 h, read-out: GI; how it was run: as §1
CCRF-CEM = assay: Growth inhibition of human CCRF-CEM cells at 10 uM after 48 hrs; details: read-out: GI; how it was run: as §1
T47D = assay: Growth inhibition of human T47D cells at 10 uM after 48 hrs; details: read-out: GI; how it was run: as §2
BT-549 = assay: Growth inhibition of human BT549 cells at 10 uM after 48 hrs; details: BT-549, 48 h, read-out: GI; how it was run: as §1
[4] = Growth inhibition of human Hs 578T cells at 10 uM after 48 hrs; details: read-out: GI; how it was run: as §1
MCF7 = assay: Growth inhibition of human MCF7 cells at 10 uM after 48 hrs; details: MCF7, 48 h, read-out: GI; how it was run: as §1
MDA-MB-231 = assay: Growth inhibition of human MDA-MB-231 cells at 10 uM after 48 hrs; details: MDA-MB-231, 48 h, read-out: GI; how it was run: as §1
DU-145 = assay: Growth inhibition of human DU145 cells at 10 uM after 48 hrs; details: DU-145, 48 h, read-out: GI; how it was run: as §1
PC-3 = assay: Growth inhibition of human PC3 cells at 10 uM after 48 hrs; details: PC-3, 48 h, read-out: GI; how it was run: as §1
TK-10 = assay: Growth inhibition of human TK10 cells at 10 uM after 48 hrs; details: TK-10, 48 h, read-out: GI; how it was run: as §2
[5] = Growth inhibition of human UO31 cells at 10 uM after 48 hrs; details: UO-31, 48 h, read-out: GI; how it was run: as §2
SN12C = assay: Growth inhibition of human SN12C cells at 10 uM after 48 hrs; details: read-out: GI; how it was run: as §2
CAKI-1 = assay: Growth inhibition of human CAKI-1 cells at 10 uM after 48 hrs; details: CAKI-1, 48 h, read-out: GI; how it was run: as §1
[6] = Growth inhibition of human RXF393 cells at 10 uM after 48 hrs; details: RXF 393, 48 h, read-out: GI; how it was run: as §1
ACHN = assay: Growth inhibition of human ACHN cells at 10 uM after 48 hrs; details: read-out: GI; how it was run: as §1
786-0 = assay: Growth inhibition of human 786-0 cells at 10 uM after 48 hrs; details: 786-0, 48 h, read-out: GI; how it was run: as §1
SK-OV-3 = assay: Growth inhibition of human SKOV3 cells at 10 uM after 48 hrs; details: SK-OV-3, 48 h, read-out: GI; how it was run: as §2
[7] = Growth inhibition of human NCI-ADR-RES cells at 10 uM after 48 hrs; details: read-out: GI; how it was run: as §1
OVCAR-8 = assay: Growth inhibition of human OVCAR8 cells at 10 uM after 48 hrs; details: OVCAR-8, 48 h, read-out: GI; how it was run: as §1
[8] = Growth inhibition of human OVCAR5 cells at 10 uM after 48 hrs; details: OVCAR-5, 48 h, read-out: GI; how it was run: as §1
OVCAR-3 = assay: Growth inhibition of human OVCAR3 cells at 10 uM after 48 hrs; details: OVCAR-3, 48 h, read-out: GI; how it was run: as §1
[9] = Growth inhibition of human OVCAR4 cells at 10 uM after 48 hrs; details: OVCAR-4, 48 h, read-out: GI; how it was run: as §1
SK-MEL-5 = assay: Growth inhibition of human SK-MEL-5 cells at 10 uM after 48 hrs; details: SK-MEL-5, 48 h, read-out: GI; how it was run: as §2
SK-MEL-28 = assay: Growth inhibition of human SK-MEL-28 cells at 10 uM after 48 hrs; details: SK-MEL-28, 48 h, read-out: GI; how it was run: as §2

Measured: inhibition of growth at 10 µM

COc1ccc(/C=C2\CCCC3=C(c4ccc(OC)cc4)Nc4ccccc4N=C32)cc1
86.2%: MDA-MB-435
49.1%: K562
46.1%: SR
44%: MCF7
< 30%: all other assays above
